The source made the active and inactive calls. No cut-off for these calls is given here.
Experiments:
[1] = molecular target: T1, Progesterone receptor (Homo sapiens) (UniProt P06401); test: Agonist activity at PR-A (unknown origin) by transcriptional reporter assay
T1 sequence (whole entry): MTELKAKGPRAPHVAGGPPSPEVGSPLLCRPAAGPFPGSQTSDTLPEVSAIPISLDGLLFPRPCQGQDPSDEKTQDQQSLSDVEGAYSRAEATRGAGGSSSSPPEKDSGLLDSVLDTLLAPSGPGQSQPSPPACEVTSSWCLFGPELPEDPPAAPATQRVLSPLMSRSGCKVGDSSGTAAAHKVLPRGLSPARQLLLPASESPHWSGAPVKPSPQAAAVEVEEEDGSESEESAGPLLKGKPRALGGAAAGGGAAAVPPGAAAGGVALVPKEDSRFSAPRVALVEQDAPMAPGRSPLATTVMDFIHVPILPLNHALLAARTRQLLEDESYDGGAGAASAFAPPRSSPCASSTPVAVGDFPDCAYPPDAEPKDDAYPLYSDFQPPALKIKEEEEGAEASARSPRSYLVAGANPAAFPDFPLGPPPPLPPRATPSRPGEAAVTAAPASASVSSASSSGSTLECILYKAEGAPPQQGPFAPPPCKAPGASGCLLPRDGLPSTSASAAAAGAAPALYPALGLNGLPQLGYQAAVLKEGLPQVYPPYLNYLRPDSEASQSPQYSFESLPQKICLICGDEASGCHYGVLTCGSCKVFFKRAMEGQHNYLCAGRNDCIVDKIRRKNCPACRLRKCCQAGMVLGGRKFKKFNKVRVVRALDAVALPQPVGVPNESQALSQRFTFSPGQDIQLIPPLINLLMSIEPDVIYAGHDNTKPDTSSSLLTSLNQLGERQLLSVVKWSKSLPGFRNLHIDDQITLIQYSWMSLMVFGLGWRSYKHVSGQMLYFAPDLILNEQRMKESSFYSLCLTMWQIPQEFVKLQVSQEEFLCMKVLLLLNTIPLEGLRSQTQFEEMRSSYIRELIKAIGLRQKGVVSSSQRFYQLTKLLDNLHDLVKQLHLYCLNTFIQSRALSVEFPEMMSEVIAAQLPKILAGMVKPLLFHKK

[2] = Unbound fraction in mouse plasma; assay type: ADME, cell-free
[3] = molecular target: T1, Progesterone receptor (Homo sapiens); test: Agonist activity at PR-B (unknown origin) by transcriptional reporter assay
[4] = molecular target: T2, Glucocorticoid receptor (Homo sapiens) (UniProt P04150); test: Agonist activity at GR (unknown origin) by transcriptional reporter assay
T2 sequence (whole entry): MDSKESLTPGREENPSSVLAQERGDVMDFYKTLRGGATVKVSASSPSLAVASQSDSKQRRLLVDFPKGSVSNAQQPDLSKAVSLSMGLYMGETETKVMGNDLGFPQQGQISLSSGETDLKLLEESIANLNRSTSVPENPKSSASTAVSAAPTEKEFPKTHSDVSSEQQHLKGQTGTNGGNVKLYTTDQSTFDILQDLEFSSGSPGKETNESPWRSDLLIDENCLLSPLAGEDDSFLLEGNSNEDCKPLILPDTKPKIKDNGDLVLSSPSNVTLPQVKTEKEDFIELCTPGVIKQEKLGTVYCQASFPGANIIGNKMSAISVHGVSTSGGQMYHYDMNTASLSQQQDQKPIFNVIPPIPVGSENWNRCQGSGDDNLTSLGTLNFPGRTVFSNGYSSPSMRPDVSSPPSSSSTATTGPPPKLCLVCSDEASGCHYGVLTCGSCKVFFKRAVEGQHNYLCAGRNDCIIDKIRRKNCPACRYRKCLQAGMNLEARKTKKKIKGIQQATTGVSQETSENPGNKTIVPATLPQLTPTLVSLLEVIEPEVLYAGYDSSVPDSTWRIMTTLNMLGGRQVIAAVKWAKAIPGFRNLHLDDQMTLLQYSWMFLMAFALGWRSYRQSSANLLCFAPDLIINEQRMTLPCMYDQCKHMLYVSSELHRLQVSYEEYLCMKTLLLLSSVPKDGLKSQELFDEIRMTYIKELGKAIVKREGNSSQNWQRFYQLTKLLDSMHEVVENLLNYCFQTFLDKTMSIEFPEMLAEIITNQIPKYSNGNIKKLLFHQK

[5] = Unbound Cmax in nude mouse xenografted with tamoxifen-resistant human MCF7 cells at 100 mg/kg, po daily for 28 days measured on day 28 post last dose; assay type: ADME, organism-based; conditions: in vivo, 672 h
Outline: (§1)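 Tamoxifen-resistant MCF-7 xenograft mice carrying subcutaneous 0.72 mg estradiol pellets. Plasma pharmacokinetics sampled on day 28 of the study, at take-down.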

[6] = molecular target: T1, Progesterone receptor (Homo sapiens); test: Antagonist activity at PR-A (unknown origin) by transcriptional reporter assay
[7] = Oral bioavailability in rat at 10 mg/kg daily for 3 days measured on day 3 post last dose; assay type: ADME, organism-based; conditions: in vivo
[8] = molecular target: Cytochrome P450 2C19 (Homo sapiens, UniProt P33261); test: Competitive inhibition of CYP2C19 (unknown origin); assay type: ADME
[9] = AUC (0 to 24 hrs) in nude mouse xenografted with tamoxifen-resistant human MCF7 cells at 100 mg/kg, po daily for 28 days measured on day 28 post last dose; assay type: ADME, organism-based; design: time < 24 hr, dose 100 mg/kg, route oral; conditions: in vivo; outline: as §1
[10] = molecular target: Voltage-gated inwardly rectifying potassium channel KCNH2 (Homo sapiens, UniProt Q12809); test: Inhibition of human ERG by patch clamp method
[11] = tested on: Rattus norvegicus; test: In vivo inverse agonist activity at ERalpha in CD-IGS rat assessed as decrease in uterine weight at 10 mg/kg, po for 3 consecutive days measured at 24 hrs post last dose; assay type: functional, organism-based
Outline: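 Rat uterine wet weight assay run in agonist mode, with no ethynyl estradiol added. Oral dosing at 10 mg/kg for 3 days. Uterine weights compared with those of vehicle-treated animals.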

[12] = Genotoxicity in Salmonella typhimurium TA100 by Ames test; assay type: toxicity; conditions: salmonella enterica subsp. enterica serovar […]
[13] = Unbound AUC (0 to 24 hrs) in nude mouse xenografted with tamoxifen-resistant human MCF7 cells at 100 mg/kg, po daily for 28 days measured on day 28 post last dose; assay type: ADME, organism-based; conditions: in vivo; outline: as §1
[14] = molecular target: T3, Cytochrome P450 2C8 (Homo sapiens, UniProt P10632); test: Inhibition of CYP2C8 (unknown origin); assay type: ADME
T3 sequence (P10632 whole entry): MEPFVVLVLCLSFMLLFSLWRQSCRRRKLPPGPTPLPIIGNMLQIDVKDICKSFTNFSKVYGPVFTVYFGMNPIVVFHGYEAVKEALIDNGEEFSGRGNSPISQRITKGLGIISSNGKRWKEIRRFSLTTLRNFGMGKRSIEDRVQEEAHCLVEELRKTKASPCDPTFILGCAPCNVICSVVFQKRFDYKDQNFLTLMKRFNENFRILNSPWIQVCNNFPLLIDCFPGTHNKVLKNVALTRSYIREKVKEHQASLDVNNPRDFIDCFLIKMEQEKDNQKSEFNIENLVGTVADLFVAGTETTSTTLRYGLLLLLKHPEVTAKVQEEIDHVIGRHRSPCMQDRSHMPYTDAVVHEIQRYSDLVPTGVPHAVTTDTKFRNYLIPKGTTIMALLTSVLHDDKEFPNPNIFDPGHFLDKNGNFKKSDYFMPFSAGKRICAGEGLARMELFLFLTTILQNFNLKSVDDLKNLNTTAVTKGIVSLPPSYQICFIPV

Sequence of Cytochrome P450 2C19 (P33261 whole entry): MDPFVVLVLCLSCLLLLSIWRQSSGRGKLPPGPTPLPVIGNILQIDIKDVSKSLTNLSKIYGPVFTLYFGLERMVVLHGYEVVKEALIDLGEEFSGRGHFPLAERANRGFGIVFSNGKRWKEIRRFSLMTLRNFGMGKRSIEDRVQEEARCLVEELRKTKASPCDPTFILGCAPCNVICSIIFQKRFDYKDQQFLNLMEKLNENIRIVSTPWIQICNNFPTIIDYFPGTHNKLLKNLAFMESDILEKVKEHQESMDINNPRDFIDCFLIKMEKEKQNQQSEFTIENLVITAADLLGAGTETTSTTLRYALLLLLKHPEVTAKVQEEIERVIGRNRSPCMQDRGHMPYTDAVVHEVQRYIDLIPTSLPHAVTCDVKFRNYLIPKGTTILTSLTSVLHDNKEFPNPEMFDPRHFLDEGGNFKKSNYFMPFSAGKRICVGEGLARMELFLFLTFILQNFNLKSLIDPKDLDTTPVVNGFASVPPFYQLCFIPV
Sequence of Voltage-gated inwardly rectifying potassium channel KCNH2 (Q12809 whole entry): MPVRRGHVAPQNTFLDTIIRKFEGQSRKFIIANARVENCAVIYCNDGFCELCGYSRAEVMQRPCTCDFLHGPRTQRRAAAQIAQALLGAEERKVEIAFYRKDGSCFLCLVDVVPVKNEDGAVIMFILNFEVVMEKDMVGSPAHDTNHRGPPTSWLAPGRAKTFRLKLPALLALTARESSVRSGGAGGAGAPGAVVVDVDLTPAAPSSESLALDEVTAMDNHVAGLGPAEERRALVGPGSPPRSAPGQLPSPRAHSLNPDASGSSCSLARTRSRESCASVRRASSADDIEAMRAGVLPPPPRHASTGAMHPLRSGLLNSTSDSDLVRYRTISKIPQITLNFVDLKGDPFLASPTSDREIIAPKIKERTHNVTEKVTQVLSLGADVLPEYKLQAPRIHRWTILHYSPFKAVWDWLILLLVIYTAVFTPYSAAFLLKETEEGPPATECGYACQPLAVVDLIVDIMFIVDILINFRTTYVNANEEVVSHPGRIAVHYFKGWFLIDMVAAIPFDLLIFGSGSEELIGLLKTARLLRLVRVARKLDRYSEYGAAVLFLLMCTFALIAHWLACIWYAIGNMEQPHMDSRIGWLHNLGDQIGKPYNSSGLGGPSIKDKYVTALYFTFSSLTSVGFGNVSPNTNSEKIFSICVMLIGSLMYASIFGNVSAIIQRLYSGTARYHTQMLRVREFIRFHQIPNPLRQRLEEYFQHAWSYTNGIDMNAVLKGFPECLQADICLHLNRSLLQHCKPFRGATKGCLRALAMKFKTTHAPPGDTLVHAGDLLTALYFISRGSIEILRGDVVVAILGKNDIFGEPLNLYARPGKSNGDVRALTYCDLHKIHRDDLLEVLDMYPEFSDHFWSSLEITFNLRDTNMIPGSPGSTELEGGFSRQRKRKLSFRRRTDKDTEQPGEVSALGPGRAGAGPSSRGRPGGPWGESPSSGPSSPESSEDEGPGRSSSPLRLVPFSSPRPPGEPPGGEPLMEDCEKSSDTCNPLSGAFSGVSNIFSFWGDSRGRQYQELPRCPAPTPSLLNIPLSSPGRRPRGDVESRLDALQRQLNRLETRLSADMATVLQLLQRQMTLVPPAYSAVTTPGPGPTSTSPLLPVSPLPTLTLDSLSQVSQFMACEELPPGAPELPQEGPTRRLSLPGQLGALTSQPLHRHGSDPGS

In the case of `CC1=C(c2cccc(O)c2)[C@H](c2ccc(OCCN3CC(CF)C3)cc2)Oc2ccc(O)cc21`, the Activity [1] is reported as “inactive”, the Fu [2] is reported as 1.9% and the Activity [3] is reported as “inactive”. The Activity [4] was “inactive”, the fCmax [5] was 0.018 µg/mL and the inhibition [6] was “inactive”. The bioavailability [7] was 10%, the IC50 [8] was > 10 µM and the AUC at 24 h [9] was 6900 ng·h/mL. The IC50 [10] was 4.6 µM, the Activity [11] was “Active” and the Activity [12] was “Non-Toxic”. It also gave a fAUC [13] of 130 ng·h/mL and an IC50 [14] of 3 µM.

Source: ChEMBL document CHEMBL4330143, “Maximizing ER-α Degradation Maximizes Activity in a Tamoxifen-Resistant Breast Cancer Model: Identification of GDC-0927” (ACS Med Chem Lett, 2019)
